In ChEMBL document CHEMBL1212893, “Antiplasmodial triterpenoids from the fruits of neem, Azadirachta indica” (J Nat Prod, 2010):

Experiments:
Plasmodium falciparum [1] = assay: Antiplasmodial activity against chloroquine-sensitive Plasmodium falciparum D10 after 72 hrs by LDH assay; format: functional, organism-based; settings: D10, 72 h
In short: (§1)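 P. falciparum grown in human A+ red cells at 5% hematocrit in RPMI 1640 with 1% AlbuMaxII, 0.01% hypoxanthine, 20 mM Hepes and 2 mM glutamine, at 37 °C under 1% O2/5% CO2/94% N2. Compounds dissolved in water or DMSO and diluted in medium. Growth read by pLDH. Values are mean ± SD of three experiments run in duplicate.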

Plasmodium falciparum [2] = assay: Antiplasmodial activity against chloroquine-resistant Plasmodium falciparum W2 after 72 hrs by LDH assay; format: functional, organism-based; settings: W2, 72 h; in short: as §1

| SMILES | IC50 (Plasmodium falciparum [1]) [µM] | IC50 (Plasmodium falciparum [2]) [µM] |
| --- | --- | --- |
| CC(=O)O[C@@H]1C[C@H]2C(C)(C)C(=O)C=C[C@]2(C)[C@H]2CC[C@]3(C)C(=CC(=O)[C@H]3c3ccoc3)[C@@]21C [AZADIRADIONE] | 5.96 | 3.4 |
| CC(=O)O[C@@H]1C[C@H]2C(C)(C)C(=O)C=C[C@]2(C)[C@H]2CC[C@]3(C)C(=CC[C@H]3c3ccoc3)[C@@]21C [AZADIRONE] | 1.63 | 1.21 |
| CC1(C)C(=O)C=C[C@]2(C)[C@H]3CC[C@@]4(C)[C@H](c5ccoc5)OC(=O)[C@H]5O[C@]54[C@]3(C)[C@H](O)C[C@@H]12 [DEACETYLGEDUNIN] | 5.14 | 3.29 |
| CC(=O)O[C@@H]1C[C@H]2C(C)(C)C(=O)C=C[C@]2(C)[C@H]2CC[C@]3(C)C(=CC(=O)[C@H]3[C@@H]3COC(O)C3)[C@@]21C (some centres undefined) [DESMETHYLLIMOCIN B] | 4.8 | 2.59 |
| CC(=O)O[C@@H]1C[C@H]2C(C)(C)C(=O)C=C[C@]2(C)[C@H]2CC[C@@]3(C)[C@H](c4ccoc4)C(=O)[C@H]4O[C@]43[C@@]21C [EPOXYAZADIRADIONE] | 3.3 | 2.16 |
| CC(=O)O[C@@H]1C[C@H]2C(C)(C)C(=O)C=C[C@]2(C)[C@H]2CC[C@@]3(C)[C@H](c4ccoc4)OC(=O)[C@H]4O[C@]43[C@@]21C [GEDUNIN] | – | 1.31 |
| CC(=O)O[C@H]1CC(=O)C(C)(C)[C@@H]2C[C@@H](OC(C)=O)[C@@]3(C)C4=CC[C@@H]([C@@H]5COC(O)C5)[C@]4(C)CC[C@@H]3[C@@]12C (some centres undefined) [NEEMFRUITIN A] | 2.82 | 1.74 |
| CC(=O)O[C@H]1O[C@@H]([C@@H]2OC2(C)C)C[C@H]1[C@@H]1CC=C2[C@]3(C)[C@H](O)C[C@H]4C(C)(C)C(=O)C=C[C@]4(C)[C@H]3CC[C@]21C [NEEMFRUITIN B] | 9.49 | 9.98 |
| CC(=O)O[C@@H]1C[C@H]2C(C)(C)C(=O)C=C[C@]2(C)[C@H]2CC[C@]3(C)C(=CC[C@H]3[C@H]3CO[C@@H]([C@H](O)C(C)(C)O)C3)[C@@]21C [PROTOXYLOCARPIN G] | 5 | 2.4 |
| CC(=O)O[C@@H]1C[C@H]2C(C)(C)C(=O)C=C[C@]2(C)[C@H]2CC[C@]3(C)C(=CC[C@H]3[C@H]3COC(O)(C(C)(C)O)[C@H](O)C3)[C@@]21C (some centres undefined) [SPICATIN] | 5.4 | 2.74 |
